Results from ChEMBL document CHEMBL1138814, “Synthesis, antiviral activity, and mode of action of some 3-substituted 2,5,6-trichloroindole 2'- and 5'-deoxyribonucleosides” (J Med Chem, 2004).

Tests used:
HFF [1] = assay: Inhibitory concentration required against human cytomegalovirus (HCMV) expressed in HFF cells was determined by plaque reduction assay; assay type: functional, cell-based
Outline: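 HCMV Towne strain at about 100 pfu/cm² was adsorbed onto HFF monolayers. Compounds from 10 mg/mL DMSO stocks were diluted in growth medium and added at four to eight concentrations in duplicate wells. After 7–10 days at 37 °C, cells were fixed and stained with crystal violet and plaques counted microscopically. Percent plaque reduction versus no drug was regressed against log concentration to give IC50.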

HFF [2] = assay: Cytotoxicity produced in stationary HFF cells was determined by microscopic inspection of uninfected cells; assay type: functional, cell-based; conditions: Homo sapiens
Outline: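 Cytotoxicity was scored visually by microscopy on stationary HFF cells not affected by virus, at the time of HCMV plaque enumeration, in duplicate wells. IC50 came from linear regression of percent inhibition against log concentration.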

[3] = Inhibitory concentration required against herpes simplex virus type-1 (HSV-1) expressed in BSC-1 cells was determined by ELISA assay; assay type: functional, cell-based, Cercopithecidae
Outline: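 BSC-1 cells (10 000/well, MEM(E) with 10% calf serum) were incubated overnight. Drug (quadruplicate) and HSV-1 at 100 pfu/well were then added, followed by 3 days at 37 °C. Plates were blocked and probed with HRP-conjugated rabbit anti-HSV-1 antibody, developed with TMB and stopped with H2SO4, with absorbance read at 450 and 570 nm. Percent absorbance reduction versus no drug was regressed against log concentration to give IC50.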

[4] = Cytotoxicity against KB cells was determined by crystal violet staining and spectrophotometric quantitation of dye eluted from stained cells; assay type: functional, cell-based; conditions: Homo sapiens
Outline: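 KB cells were seeded at 3000–5000 per well and incubated overnight. Compound was added at six to eight concentrations for 48 h at 37 °C in CO2, covering two population doublings. Cells were fixed in 95% ethanol and stained with 0.1% crystal violet, and the dye was eluted with acidified ethanol and read at 570 nm. IC50 came from regression of percent inhibition against log concentration.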

HFF [5] = assay: Inhibitory concentration required against human cytomegalovirus (HCMV) wild type expressed in HFF cells was determined by plaque reduction assay; assay type: functional, cell-based
Outline: (§1)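 HFF monolayers in 24-well dishes were infected with about 100 pfu HCMV per cm² (wild type Towne; mutant strains carry UL56, UL89 or UL56 + UL89 mutations). After adsorption, drug from 10 mg/mL DMSO stock was diluted in medium and added at four to eight concentrations in duplicate wells. Cells were held 7–10 days at 37 °C, then crystal-violet stained and plaques counted against no-drug controls. IC50 came from linear regression of % inhibition versus log10 concentration, averaged over two experiments.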

HFF [6] = assay: Inhibitory concentration required against human cytomegalovirus (HCMV) D10 strain (UL89 mutant gene) expressed in HFF cells was determined by plaque reduction assay; assay type: functional, cell-based; outline: as §1
HFF [7] = assay: Inhibitory concentration required against human cytomegalovirus (HCMV) r56 strain (UL56 mutant gene) expressed in HFF cells was determined by plaque reduction assay; assay type: functional, cell-based; outline: as §1
HFF [8] = assay: Inhibitory concentration required against human cytomegalovirus (HCMV) C4 strain (UL56 + UL89 mutant gene) expressed in HFF cells was determined by plaque reduction assay; assay type: functional, cell-based; outline: as §1

| Structure (SMILES) | IC50 (HFF [1]) [µM] | IC50 (HFF [2]) [µM] | IC50 [3] [µM] | IC50 [4] [µM] | IC50 (HFF [5]) [µM] | IC50 (HFF [6]) [µM] | IC50 (HFF [7]) [µM] | IC50 (HFF [8]) [µM] |
| --- | --- | --- | --- | --- | --- | --- | --- | --- |
| OC[C@H]1O[C@@H](n2c(Cl)nc3cc(Cl)c(Cl)cc32)C[C@@H]1O | 20 | > 100 |  |  |  |  |  |  |
| OC[C@H]1O[C@@H](n2c(Cl)c(-c3ccco3)c3cc(Cl)c(Cl)cc32)C[C@@H]1O | 3.6 | 3.2 | 20 | 50 |  |  |  |  |
| OC[C@H]1O[C@@H](n2c(Cl)c(-c3ccsc3)c3cc(Cl)c(Cl)cc32)C[C@@H]1O | 38 | 32 | 20 | 50 |  |  |  |  |
| COc1c(C#N)c2cc(Cl)c(Cl)cc2n1[C@H]1C[C@H](O)[C@@H](CO)O1 | 68 | > 100 | 90 | > 100 |  |  |  |  |
| COc1c(C=O)c2cc(Cl)c(Cl)cc2n1[C@H]1C[C@H](O)[C@@H](CO)O1 | > 100 | 100 | > 100 | 20 |  |  |  |  |
| CC(=O)c1c(Cl)n([C@H]2C[C@H](O)[C@@H](CO)O2)c2cc(Cl)c(Cl)cc12 | 0.3 | > 100 | 8 | 400 | 0.22 | 0.76 | 1.8 | 2.1 |
| N#Cc1c(Cl)n([C@H]2C[C@H](O)[C@@H](CO)O2)c2cc(Cl)c(Cl)cc12 | 0.3 | 32 | 35 | 60 |  |  |  |  |
| CC(=O)c1c(Br)n([C@H]2C[C@H](O)[C@@H](CO)O2)c2cc(Cl)c(Cl)cc12 | 0.34 | > 100 | > 100 | > 100 |  |  |  |  |
| OC[C@H]1O[C@@H](n2c(Br)nc3cc(Cl)c(Cl)cc32)C(O)[C@@H]1O (single isomer, unassigned) |  |  | 130 | > 100 | 0.99 | 12 | 6.7 | 29 |
| OC[C@H]1O[C@@H](n2c(Cl)nc3cc(Cl)c(Cl)cc32)C(O)[C@@H]1O (single isomer, unassigned) |  |  | 102 | 210 |  |  |  |  |
| N#Cc1c(Cl)n(C2O[C@H](CO)[C@@H](O)C2O)c2cc(Cl)c(Cl)cc12 (single isomer, unassigned) |  |  | > 100 | 35 |  |  |  |  |
| N#Cc1c(Cl)n(C2O[C@H](CN=[N+]=[N-])[C@@H](O)C2O)c2cc(Cl)c(Cl)cc12 (single isomer, unassigned) | 3 | > 100 | 15 | 60 |  |  |  |  |
| O=Cc1c(Cl)n(C2O[C@H](CO)[C@@H](O)C2O)c2cc(Cl)c(Cl)cc12 (single isomer, unassigned) |  |  | 40 | 45 | 0.46 | 0.88 | 1.8 | 4.8 |
| CC(=O)c1c(Cl)n(C2O[C@H](CO)[C@@H](O)C2O)c2cc(Cl)c(Cl)cc12 (single isomer, unassigned) |  |  |  |  | 0.26 | 0.72 | 1.2 | 6.2 |
| C[C@H]1OC(n2c(Cl)nc3cc(Cl)c(Cl)cc32)C(O)[C@@H]1O (single isomer, unassigned) | 0.36 | 100 |  |  |  |  |  |  |
| CC(=O)OC[C@H]1OC(n2c(Cl)c(C=O)c3cc(Cl)c(Cl)cc32)C(O)[C@@H]1O (single isomer, unassigned) |  |  |  |  | 0.22 | 0.88 | 1.6 | 3.3 |
| C[C@H]1OC(n2c(Cl)c(C=O)c3cc(Cl)c(Cl)cc32)C(O)[C@@H]1O (single isomer, unassigned) | 0.3 | 32 | 20 | 25 |  |  |  |  |
| [N-]=[N+]=NC[C@H]1OC(n2c(Cl)c(C=O)c3cc(Cl)c(Cl)cc32)C(O)[C@@H]1O (single isomer, unassigned) | 0.32 | 32 | 10 | 25 |  |  |  |  |
| C[C@H]1OC(n2c(Cl)c(C#N)c3cc(Cl)c(Cl)cc32)C(O)[C@@H]1O (single isomer, unassigned) | 0.19 | 32 | 32 | 40 |  |  |  |  |
| N#Cc1c(Cl)n(C2O[C@H](CF)[C@@H](O)C2O)c2cc(Cl)c(Cl)cc12 (single isomer, unassigned) | 2.7 | 32 | 40 | 50 |  |  |  |  |
| O=Cc1c(Cl)n(C2O[C@H](CF)[C@@H](O)C2O)c2cc(Cl)c(Cl)cc12 (single isomer, unassigned) | 0.6 | 32 | 20 | 20 |  |  |  |  |
| Nc1nc2c(ncn2COC(CO)CO)c(=O)[nH]1 [GANCICLOVIR] |  | > 100 | 3.5 | > 100 | 1.2 | 1.2 | 1.2 | 2.5 |
